ChEMBL document CHEMBL5705905, “Pharmacological targeting of kinases MST1 and MST2 augments tissue repair and regeneration” (Sci Transl Med, 2016)
pIC50, pKd: −log10 of the molar value. The source made the active and inactive calls. No cut-off for these calls is given here.

Columns and labels:
[1] = biological target: Serine/threonine-protein kinase MRCK alpha (Homo sapiens) (UniProt Q5VT25); experiment: Inhibition of MRCKA (unknown origin) assessed as remaining activity at 1 uM by Kinome scan method relative to control
[2] = biological target: Aurora kinase C (Homo sapiens) (UniProt Q9UQB9); experiment: Inhibition of AURKC (unknown origin) assessed as remaining activity at 1 uM by Kinome scan method relative to control
Method in brief: (§1)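 KINOMEscan active-site-dependent competition-binding panel of 468 kinases, compound at 1 μM from a DMSO stock. Result reported as ctrl% = (test signal − positive control signal)/(negative control signal − positive control signal) × 100. The negative control is DMSO (100%) and the positive control is a control compound (0%). Lower ctrl% means tighter binding.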

[3] = system: Mus musculus; experiment: Anti-colitis activity against DSS-induced mouse assessed as high BrdU incorporation at 1 mg/kg, ip administrated daily for 8 days by IHC staining; type: functional, organism-based; details: Colon, time 8.0 day
Method in brief: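 Wild-type mice received oral DSS for 7 days with vehicle or 1 mg/kg daily. Colon sections were stained by IHC for YAP, BrdU and Ki67, and positive cells were quantified per animal. Means ± SD, n = 10, Student's t test.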

[4] = biological target: Cyclin-dependent kinase 15 (Homo sapiens) (UniProt Q96Q40); experiment: Inhibition of PFTAIRE2 (unknown origin) assessed as remaining activity at 1 uM by Kinome scan method relative to control
Chain of Cyclin-dependent kinase 15 (Homo sapiens) (Q96Q40 whole entry): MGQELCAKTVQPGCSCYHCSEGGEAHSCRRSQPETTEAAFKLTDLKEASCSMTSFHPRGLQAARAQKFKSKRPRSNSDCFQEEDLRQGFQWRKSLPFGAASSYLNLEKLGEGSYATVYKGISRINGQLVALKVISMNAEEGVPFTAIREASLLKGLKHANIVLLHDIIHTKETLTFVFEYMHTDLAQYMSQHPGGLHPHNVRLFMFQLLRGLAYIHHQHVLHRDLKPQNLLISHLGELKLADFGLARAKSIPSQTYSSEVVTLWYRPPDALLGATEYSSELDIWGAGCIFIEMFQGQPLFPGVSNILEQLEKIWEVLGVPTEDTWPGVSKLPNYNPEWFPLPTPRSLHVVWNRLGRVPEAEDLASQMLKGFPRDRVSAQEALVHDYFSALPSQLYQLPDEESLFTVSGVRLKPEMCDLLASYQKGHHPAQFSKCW

[5] = Acute toxicity in wild-type mouse assessed as ratio of liver weight to body weight at 1 mg/kg,ip administrated twice daily for 7 days; type: organism-based; details: in vivo, 168 h, time 7 day
Method in brief: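 Wild-type mice underwent two-thirds partial hepatectomy with vehicle or 1 mg/kg i.p. twice per day, starting with a dose before surgery. Liver/body weight ratio was followed over postoperative days, n = 5; means ± SD.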

[6] = biological target: Ephrin type-B receptor 6 (Homo sapiens) (UniProt O15197); experiment: Inhibition of EPHB6 (unknown origin) assessed as remaining activity at 1 uM by Kinome scan method relative to control
Chain of Ephrin type-B receptor 6 (Homo sapiens) (O15197 whole entry): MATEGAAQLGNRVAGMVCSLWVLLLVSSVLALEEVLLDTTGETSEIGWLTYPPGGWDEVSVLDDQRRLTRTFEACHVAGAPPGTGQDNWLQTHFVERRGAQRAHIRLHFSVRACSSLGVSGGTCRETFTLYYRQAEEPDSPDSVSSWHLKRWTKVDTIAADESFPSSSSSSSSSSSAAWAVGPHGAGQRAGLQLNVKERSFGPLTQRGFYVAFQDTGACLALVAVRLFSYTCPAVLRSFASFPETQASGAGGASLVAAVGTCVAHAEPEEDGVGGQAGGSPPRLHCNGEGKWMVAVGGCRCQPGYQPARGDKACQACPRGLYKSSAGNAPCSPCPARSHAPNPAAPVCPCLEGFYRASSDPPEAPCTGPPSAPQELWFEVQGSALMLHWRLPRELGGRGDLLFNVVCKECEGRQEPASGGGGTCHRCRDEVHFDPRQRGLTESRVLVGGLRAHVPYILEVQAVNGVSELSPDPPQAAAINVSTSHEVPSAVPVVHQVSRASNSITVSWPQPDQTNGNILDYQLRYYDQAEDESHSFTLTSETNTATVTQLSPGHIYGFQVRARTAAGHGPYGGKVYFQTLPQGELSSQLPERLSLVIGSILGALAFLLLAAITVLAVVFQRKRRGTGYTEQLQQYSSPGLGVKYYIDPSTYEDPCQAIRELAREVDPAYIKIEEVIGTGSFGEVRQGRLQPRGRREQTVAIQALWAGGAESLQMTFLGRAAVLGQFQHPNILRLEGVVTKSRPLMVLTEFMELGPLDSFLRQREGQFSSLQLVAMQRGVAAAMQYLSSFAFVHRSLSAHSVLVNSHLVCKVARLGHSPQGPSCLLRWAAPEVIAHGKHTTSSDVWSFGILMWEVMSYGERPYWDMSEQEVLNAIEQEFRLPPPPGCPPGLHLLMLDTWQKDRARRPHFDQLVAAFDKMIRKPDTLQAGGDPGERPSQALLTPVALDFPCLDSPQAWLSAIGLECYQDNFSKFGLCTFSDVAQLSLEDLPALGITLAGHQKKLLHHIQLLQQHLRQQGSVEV

[7] = species: Homo sapiens; experiment: Inhibition of ALK C1156V mutant (unknown origin) assessed as remaining activity at 1 uM by Kinome scan method relative to control; method in brief: as §1
[8] = biological target: Cytoplasmic tyrosine-protein kinase BMX (Homo sapiens) (UniProt P51813); experiment: Inhibition of BMX (unknown origin) assessed as remaining activity at 1 uM by Kinome scan method relative to control
Chain of Cytoplasmic tyrosine-protein kinase BMX (Homo sapiens) (P51813 whole entry): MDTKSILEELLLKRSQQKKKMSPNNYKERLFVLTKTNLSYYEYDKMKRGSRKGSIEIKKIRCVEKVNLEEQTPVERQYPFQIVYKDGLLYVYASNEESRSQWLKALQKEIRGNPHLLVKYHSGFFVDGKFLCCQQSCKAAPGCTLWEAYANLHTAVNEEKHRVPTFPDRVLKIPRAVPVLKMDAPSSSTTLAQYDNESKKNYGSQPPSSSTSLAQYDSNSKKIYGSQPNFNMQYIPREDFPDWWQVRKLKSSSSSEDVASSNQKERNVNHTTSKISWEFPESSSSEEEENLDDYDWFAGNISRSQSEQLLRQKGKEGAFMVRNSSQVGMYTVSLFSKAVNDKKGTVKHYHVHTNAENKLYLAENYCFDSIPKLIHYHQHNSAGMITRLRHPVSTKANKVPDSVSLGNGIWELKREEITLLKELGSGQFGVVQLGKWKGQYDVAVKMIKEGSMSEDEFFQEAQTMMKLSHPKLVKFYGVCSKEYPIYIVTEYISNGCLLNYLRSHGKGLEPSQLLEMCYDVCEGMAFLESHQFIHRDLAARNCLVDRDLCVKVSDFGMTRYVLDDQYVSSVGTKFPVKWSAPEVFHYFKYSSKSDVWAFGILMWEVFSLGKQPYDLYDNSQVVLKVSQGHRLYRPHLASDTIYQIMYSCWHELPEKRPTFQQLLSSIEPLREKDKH
Method in brief: (§2)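 Active-site-dependent competition-binding (KINOMEscan) panel of 468 kinases, test compound at 1 μM (from a 10 mM DMSO stock). Read-out is ctrl% = (test signal − positive control signal)/(negative control signal − positive control signal) × 100. DMSO is the negative control (100%) and a control compound is the positive control (0%). Lower ctrl% means tighter binding.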

[9] = biological target: Serine/threonine-protein kinase 3 (Homo sapiens, UniProt Q13188, D109A/Y101F)
[10] = biological target: MAP/microtubule affinity-regulating kinase 3 (Homo sapiens) (UniProt P27448); experiment: Inhibition of MARK3 (unknown origin) assessed as remaining activity at 1 uM by Kinome scan method relative to control
Chain of MAP/microtubule affinity-regulating kinase 3 (Homo sapiens) (P27448 whole entry, looked up): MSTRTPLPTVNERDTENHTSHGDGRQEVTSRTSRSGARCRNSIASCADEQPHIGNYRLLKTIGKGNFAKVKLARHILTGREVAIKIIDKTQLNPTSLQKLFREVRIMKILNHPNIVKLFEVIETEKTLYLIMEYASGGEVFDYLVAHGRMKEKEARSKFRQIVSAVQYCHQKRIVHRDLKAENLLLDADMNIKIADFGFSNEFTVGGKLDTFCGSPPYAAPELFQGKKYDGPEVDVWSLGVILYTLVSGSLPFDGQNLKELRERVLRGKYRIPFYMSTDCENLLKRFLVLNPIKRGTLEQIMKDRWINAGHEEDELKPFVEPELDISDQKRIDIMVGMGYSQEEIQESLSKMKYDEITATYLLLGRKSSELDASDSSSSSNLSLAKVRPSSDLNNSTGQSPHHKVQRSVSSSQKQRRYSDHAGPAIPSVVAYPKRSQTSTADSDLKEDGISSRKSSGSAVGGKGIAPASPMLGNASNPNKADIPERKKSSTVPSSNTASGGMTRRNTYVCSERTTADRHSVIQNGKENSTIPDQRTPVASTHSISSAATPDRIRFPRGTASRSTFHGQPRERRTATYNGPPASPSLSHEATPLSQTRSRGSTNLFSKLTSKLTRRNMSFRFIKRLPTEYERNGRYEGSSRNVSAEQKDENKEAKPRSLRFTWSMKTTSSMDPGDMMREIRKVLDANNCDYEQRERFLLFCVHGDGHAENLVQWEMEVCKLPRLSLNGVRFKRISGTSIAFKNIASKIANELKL

[11] = biological target: RAC-gamma serine/threonine-protein kinase (Homo sapiens) (UniProt Q9Y243); experiment: Inhibition of AKT3 (unknown origin) assessed as remaining activity at 1 uM by Kinome scan method relative to control; method in brief: as §2
Chain of RAC-gamma serine/threonine-protein kinase (Homo sapiens) (Q9Y243 whole entry): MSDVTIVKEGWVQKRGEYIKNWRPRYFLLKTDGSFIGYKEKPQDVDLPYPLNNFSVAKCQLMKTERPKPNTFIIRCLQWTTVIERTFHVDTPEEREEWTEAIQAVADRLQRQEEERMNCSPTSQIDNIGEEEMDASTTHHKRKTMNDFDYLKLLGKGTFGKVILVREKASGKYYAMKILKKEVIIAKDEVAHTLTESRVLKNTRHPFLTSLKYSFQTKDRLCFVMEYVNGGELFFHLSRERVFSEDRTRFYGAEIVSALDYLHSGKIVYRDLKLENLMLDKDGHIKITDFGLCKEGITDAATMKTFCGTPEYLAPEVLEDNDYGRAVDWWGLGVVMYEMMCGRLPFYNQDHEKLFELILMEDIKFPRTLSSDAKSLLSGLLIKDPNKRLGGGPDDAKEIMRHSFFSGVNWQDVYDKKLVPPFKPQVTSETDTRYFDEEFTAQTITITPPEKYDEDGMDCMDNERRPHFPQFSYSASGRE

[12] = biological target: Mitogen-activated protein kinase kinase kinase 3 (Homo sapiens, UniProt Q99759); experiment: Binding affinity to MAP3K3 (unknown origin) assessed as dissociation constant
Chain of Mitogen-activated protein kinase kinase kinase 3 (Q99759 whole entry): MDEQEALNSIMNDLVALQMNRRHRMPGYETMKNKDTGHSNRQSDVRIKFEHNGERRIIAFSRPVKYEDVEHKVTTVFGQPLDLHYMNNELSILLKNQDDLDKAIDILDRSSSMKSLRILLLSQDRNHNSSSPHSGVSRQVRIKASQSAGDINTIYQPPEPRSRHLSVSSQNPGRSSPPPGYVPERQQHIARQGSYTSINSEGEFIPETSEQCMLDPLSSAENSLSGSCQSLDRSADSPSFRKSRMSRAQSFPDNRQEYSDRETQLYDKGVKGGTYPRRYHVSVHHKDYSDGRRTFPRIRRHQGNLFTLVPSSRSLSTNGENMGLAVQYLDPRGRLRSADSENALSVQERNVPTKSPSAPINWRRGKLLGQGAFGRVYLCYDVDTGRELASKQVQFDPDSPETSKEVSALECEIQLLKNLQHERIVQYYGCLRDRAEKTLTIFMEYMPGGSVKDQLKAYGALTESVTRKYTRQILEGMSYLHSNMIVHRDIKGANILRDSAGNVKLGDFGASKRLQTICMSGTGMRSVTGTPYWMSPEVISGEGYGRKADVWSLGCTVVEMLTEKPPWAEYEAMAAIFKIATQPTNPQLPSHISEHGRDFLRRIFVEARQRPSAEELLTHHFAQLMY

[13] = biological target: Tyrosine-protein kinase ABL1 (Homo sapiens, UniProt P00519, Q252H); experiment: Inhibition of phosphorylated ABL1 Q252H mutant (unknown origin) in presence of ATP by enzymatic assay
[14] = biological target: Aurora kinase A (Homo sapiens) (UniProt O14965); experiment: Inhibition of AURKA (unknown origin) assessed as remaining activity at 1 uM by Kinome scan method relative to control; method in brief: as §2
Chain of Aurora kinase A (Homo sapiens) (O14965 whole entry, canonical isoform): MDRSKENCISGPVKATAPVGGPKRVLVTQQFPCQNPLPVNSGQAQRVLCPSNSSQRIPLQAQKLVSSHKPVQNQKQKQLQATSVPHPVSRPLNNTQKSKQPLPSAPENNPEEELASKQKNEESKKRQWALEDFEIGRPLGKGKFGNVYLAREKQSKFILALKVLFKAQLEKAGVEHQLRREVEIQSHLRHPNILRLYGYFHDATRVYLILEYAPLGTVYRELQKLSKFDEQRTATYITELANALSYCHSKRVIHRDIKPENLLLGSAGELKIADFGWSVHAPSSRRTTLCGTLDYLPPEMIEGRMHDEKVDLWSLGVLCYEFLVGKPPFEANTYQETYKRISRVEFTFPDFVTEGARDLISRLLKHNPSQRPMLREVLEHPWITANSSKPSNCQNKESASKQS

[15] = biological target: Phosphatidylinositol 4,5-bisphosphate 3-kinase catalytic subunit alpha isoform (Homo sapiens) (UniProt P42336); experiment: Inhibition of PIK3CA (unknown origin) assessed as remaining activity at 1 uM by Kinome scan method relative to control
[16] = biological target: NUAK family SNF1-like kinase 1 (Homo sapiens) (UniProt O60285); experiment: Inhibition of ARK5 (unknown origin) assessed as remaining activity at 1 uM by Kinome scan method relative to control; method in brief: as §2
[17] = system: Receptor-type tyrosine-protein kinase FLT3 (Homo sapiens), P36888 [K663Q]; experiment: Inhibition of FLT3 K663Q mutant (unknown origin) assessed as remaining activity at 1 uM by Kinome scan method relative to control
[18] = system: Mus musculus; experiment: Protection against APAP induced liver injury in mouse assessed as cell death at 1 mg/kg, ip administered at 1.5 hrs in the presence of NAC relative to control; type: functional
[19] = system: HepG2; experiment: Induction of apoptosis in human HepG2 cells overexpressing MST2 assessed as late apoptosis cells at 3 uM by annexinV staining (Rvb =2.01 %); type: functional
[20] = biological target: Casein kinase I isoform gamma-3 (Homo sapiens) (UniProt Q9Y6M4); experiment: Inhibition of CSNK1G3 (unknown origin) assessed as remaining activity at 1 uM by Kinome scan method relative to control
Chain of Casein kinase I isoform gamma-3 (Homo sapiens) (Q9Y6M4 whole entry, looked up, canonical isoform): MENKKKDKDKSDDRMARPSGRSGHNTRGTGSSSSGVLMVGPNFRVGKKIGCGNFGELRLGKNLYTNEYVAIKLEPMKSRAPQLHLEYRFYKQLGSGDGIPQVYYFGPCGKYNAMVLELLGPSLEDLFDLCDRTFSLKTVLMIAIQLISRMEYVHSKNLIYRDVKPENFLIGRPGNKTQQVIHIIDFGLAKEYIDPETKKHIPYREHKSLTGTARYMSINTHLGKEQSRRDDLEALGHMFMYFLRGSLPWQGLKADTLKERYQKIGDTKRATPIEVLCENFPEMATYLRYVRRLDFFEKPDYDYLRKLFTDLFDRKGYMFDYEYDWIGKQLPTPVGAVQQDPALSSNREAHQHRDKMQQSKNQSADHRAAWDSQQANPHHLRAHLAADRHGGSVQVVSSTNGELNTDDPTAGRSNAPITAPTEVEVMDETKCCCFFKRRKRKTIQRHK
Method in brief: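 Active-site-dependent competition-binding profiling (KINOMEscan) at 1 μM against a 468-kinase panel; compound supplied from a 10 mM DMSO stock. Read-out is ctrl% = (test signal − positive control signal)/(negative control signal − positive control signal) × 100. DMSO is the negative control (100%) and a control compound the positive control (0%). Lower ctrl% means tighter binding.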

[21] = Tmax in male Sprague-Dawley rat at 5 mg/kg, iv measured for 24 hrs by LC-MS/MS analysis; type: ADME, organism-based; details: in vivo
[22] = system: Tyrosine-protein kinase ABL1 (Homo sapiens), P00519 [Y253F]; experiment: Inhibition of phosphorylated ABL1 Y253F mutant (unknown origin) assessed as remaining activity at 1 uM by Kinome scan method relative to control
[23] = biological target: Fibroblast growth factor receptor 2 (Homo sapiens) (UniProt P21802); experiment: Inhibition of FGFR2 (unknown origin) assessed as remaining activity at 1 uM by Kinome scan method relative to control

Structure (SMILES): CN1C(=O)c2sccc2N(C)c2nc(Nc3ccc(S(N)(=O)=O)cc3)ncc21
- Activity [1]: 76%
- Activity [2]: 95%
- Activity [3]: Active
- Activity [4]: 99%
- Activity [5]: Toxic
- Activity [6]: 100%
- Activity [7]: 95%
- Activity [8]: 90%
- pIC50 [9]: 5.78
- Activity [10]: 98%
- Activity [11]: 98%
- pKd [12]: 7.57
- pIC50 [13]: 7.94
- Activity [14]: 0.05%
- Activity [15]: 88%
- Activity [16]: 96%
- Activity [17]: 87%
- Activity [18]: 100%
- Activity [19]: 1.54%
- Activity [20]: 72%
- Tmax [21]: 4.98 min
- Activity [22]: 15%
- Activity [23]: 100%
